Test results published in ChEMBL document CHEMBL4017533, “Molecular Recognition of Agonists and Antagonists by the Nucleotide-Activated G Protein-Coupled P2Y2 Receptor” (J Med Chem, 2017).
Calls of active or inactive are those of the source. The rule behind the calls is not given here.

Legend:
[1] = system: P2Y purinoceptor 2 (Homo sapiens), P41231 [Y114F]; experiment: (§1) Antagonist activity at […] P2Y2 receptor Y114F mutant (unknown origin) expressed in human 1321N1 astrocytoma cells assessed as inhibition of UTP-induced increase in intracellular calcium mobilization preincubated for 30 mins followed by UTP addition measured after 1 hr by Fluo-4 AM dye based fluorescence assay; type: functional, cell-based
In short: (§2)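 Stably transduced 1321N1 cells expressing wt or mutant human P2Y2R were loaded with fluo-4 AM/Pluronic F-127 in HBSS for 1 h. Test compound was preincubated for 30 min, then UTP was injected at the EC80 determined for each cell line. Calcium fluorescence was read at ex 488/em 525 nm. IC50 was obtained by nonlinear regression, n ≥ 3.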

Homo sapiens [2] = species: Homo sapiens; experiment: as §1, with “R194H” for “Y114F”; type: cell-based; in short: as §2
P2Y purinoceptor 2 [3] = target: T1, P2Y purinoceptor 2 (Homo sapiens, UniProt P41231); experiment: as §1, with “receptor” for “receptor Y114F mutant”; type: functional, cell-based; in short: as §2
[4] = system: P2Y purinoceptor 2 (Homo sapiens), P41231 [R110A]; experiment: Agonist activity at P2Y2 receptor R110A mutant (unknown origin) expressed in human 1321N1 astrocytoma cells assessed as increase in intracellular calcium mobilization after 1 hr by Fluo-4 AM dye based fluorescence assay; type: functional, cell-based
In short: (§3)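 Human 1321N1 astrocytoma cells stably carrying wt or point-mutant human P2Y2R, introduced by retrovirus and selected with G418, plated at 50000 cells/well the day before. Cells loaded with fluo-4 AM plus Pluronic F-127 in HBSS for 1 h, then washed. Agonist added at graded concentrations, fluorescence read at ex 488/em 525 nm. […] Carbachol 100 μM acting on endogenous M3 served as the maximum reference.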

[5] = system: P2Y purinoceptor 2 (Homo sapiens), P41231 [F261A]; experiment: Agonist activity at P2Y2 receptor F261A mutant (unknown origin) expressed in human 1321N1 astrocytoma cells assessed as increase in intracellular calcium mobilization after 1 hr by Fluo-4 AM dye based fluorescence assay; type: functional, cell-based; in short: as §3
[6] = system: P2Y purinoceptor 2 (Homo sapiens), P41231 [Y114F]; experiment: Agonist activity at P2Y2 receptor Y114F mutant (unknown origin) expressed in human 1321N1 astrocytoma cells assessed as increase in intracellular calcium mobilization after 1 hr by Fluo-4 AM dye based fluorescence assay; type: functional, cell-based; in short: as §3
Homo sapiens [7] = species: Homo sapiens; experiment: Selectivity ratio of EC50 for P2Y2 receptor R194H mutant (unknown origin) to EC50 for wild type P2Y2 receptor (unknown origin)
[8] = system: P2Y purinoceptor 2 (Homo sapiens), P41231 [R265A]; experiment: Agonist activity at P2Y2 receptor R265A mutant (unknown origin) expressed in human 1321N1 astrocytoma cells assessed as increase in intracellular calcium mobilization after 1 hr by Fluo-4 AM dye based fluorescence assay; type: functional, cell-based; in short: as §3
[9] = system: P2Y purinoceptor 2 (Homo sapiens), P41231 [Y288F]; experiment: (§4) Agonist activity at P2Y2 receptor Y288F mutant (unknown origin) expressed in human 1321N1 astrocytoma cells assessed as increase in intracellular calcium mobilization after 1 hr by Fluo-4 AM dye based fluorescence assay; type: functional, cell-based; in short: as §3
[10] = system: P2Y purinoceptor 2 (Homo sapiens), P41231 [Y288A]; experiment: Agonist activity at P2Y2 receptor Y288A mutant (unknown origin) expressed in human 1321N1 astrocytoma cells assessed as increase in intracellular calcium mobilization after 1 hr by Fluo-4 AM dye based fluorescence assay; type: functional, cell-based; in short: as §3
[11] = system: P2Y purinoceptor 2 (Homo sapiens), P41231 [R292A]; experiment: Agonist activity at P2Y2 receptor R292A mutant (unknown origin) expressed in human 1321N1 astrocytoma cells assessed as increase in intracellular calcium mobilization after 1 hr by Fluo-4 AM dye based fluorescence assay; type: functional, cell-based; in short: as §3
Homo sapiens [12] = species: Homo sapiens; experiment: Agonist activity at P2Y2 receptor R194A mutant (unknown origin) expressed in human 1321N1 astrocytoma cells assessed as increase in intracellular calcium mobilization after 1 hr by Fluo-4 AM dye based fluorescence assay; type: cell-based; in short: as §3
Homo sapiens [13] = species: Homo sapiens; experiment: Selectivity ratio of EC50 for P2Y2 receptor R272A mutant (unknown origin) to EC50 for wild type P2Y2 receptor (unknown origin)
P2Y purinoceptor 2 [14] = target: T1, P2Y purinoceptor 2; experiment: Agonist activity at wild type P2Y2 receptor (unknown origin) expressed in human 1321N1 astrocytoma cells assessed as increase in intracellular calcium mobilization after 1 hr by Fluo-4 AM dye based fluorescence assay; type: functional, cell-based; in short: as §3
Homo sapiens [15] = species: Homo sapiens; experiment: Selectivity ratio of EC50 for P2Y2 receptor R194A mutant (unknown origin) to EC50 for wild type P2Y2 receptor (unknown origin)
Homo sapiens [16] = species: Homo sapiens; experiment: Selectivity ratio of EC50 for P2Y2 receptor Y114F mutant (unknown origin) to EC50 for wild type P2Y2 receptor (unknown origin)
Homo sapiens [17] = species: Homo sapiens; experiment: Selectivity ratio of EC50 for P2Y2 receptor F111A mutant (unknown origin) to EC50 for wild type P2Y2 receptor (unknown origin)
Homo sapiens [18] = species: Homo sapiens; experiment: Selectivity ratio of EC50 for P2Y2 receptor S193A mutant (unknown origin) to EC50 for wild type P2Y2 receptor (unknown origin)
P2Y purinoceptor 2 [19] = target: P2Y purinoceptor 2 (Homo sapiens, UniProt P41231, H184A); experiment: Agonist activity at P2Y2 receptor H184A mutant (unknown origin) expressed in human 1321N1 astrocytoma cells assessed as increase in intracellular calcium mobilization after 1 hr by Fluo-4 AM dye based fluorescence assay; type: functional, cell-based; in short: as §3
Homo sapiens [20] = species: Homo sapiens; experiment: Selectivity ratio of EC50 for P2Y2 receptor H184A mutant (unknown origin) to EC50 for wild type P2Y2 receptor (unknown origin)
Homo sapiens [21] = species: Homo sapiens; experiment: Selectivity ratio of EC50 for P2Y2 receptor Y268F mutant (unknown origin) to EC50 for wild type P2Y2 receptor (unknown origin)
P2Y purinoceptor 2 [22] = target: P2Y purinoceptor 2 (Homo sapiens, UniProt P41231, Y288F); experiment: as §4; type: functional, cell-based; in short: as §3
P2Y purinoceptor 2 [23] = target: P2Y purinoceptor 2 (Homo sapiens, UniProt P41231, S193A); experiment: Agonist activity at P2Y2 receptor S193A mutant (unknown origin) expressed in human 1321N1 astrocytoma cells assessed as increase in intracellular calcium mobilization after 1 hr by Fluo-4 AM dye based fluorescence assay; type: functional, cell-based; in short: as §3
Homo sapiens [24] = species: Homo sapiens; experiment: Selectivity ratio of EC50 for P2Y2 receptor Y288F mutant (unknown origin) to EC50 for wild type P2Y2 receptor (unknown origin)
Homo sapiens [25] = species: Homo sapiens; experiment: Selectivity ratio of EC50 for P2Y2 receptor Y269F mutant (unknown origin) to EC50 for wild type P2Y2 receptor (unknown origin)
Homo sapiens [26] = species: Homo sapiens; experiment: Selectivity ratio of EC50 for P2Y2 receptor F261A mutant (unknown origin) to EC50 for wild type P2Y2 receptor (unknown origin)
Homo sapiens [27] = species: Homo sapiens; experiment: Selectivity ratio of IC50 for P2Y2 receptor Y288F mutant (unknown origin) to IC50 for wild type P2Y2 receptor (unknown origin)
In short: (§5)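 Human P2Y2R, wild type or single point mutant, retrovirally transduced into 1321N1 astrocytoma cells and selected with G418. Cells were seeded at 50000/well overnight, loaded with fluo-4 AM for 1 h in HBSS, and preincubated with antagonist for 30 min. UTP was then injected at its EC80 for that cell line. Calcium fluorescence was read at ex 488/em 525 nm. IC50 was fitted by nonlinear regression (n ≥ 3), and the ratio was taken as mutant IC50 over wild-type IC50.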

Homo sapiens [28] = species: Homo sapiens; experiment: Selectivity ratio of IC50 for P2Y2 receptor R194H mutant (unknown origin) to IC50 for wild type P2Y2 receptor (unknown origin)
Homo sapiens [29] = species: Homo sapiens; experiment: Selectivity ratio of IC50 for P2Y2 receptor F261A mutant (unknown origin) to IC50 for wild type P2Y2 receptor (unknown origin)
Homo sapiens [30] = species: Homo sapiens; experiment: Selectivity ratio of IC50 for P2Y2 receptor Y268F mutant (unknown origin) to IC50 for wild type P2Y2 receptor (unknown origin); in short: as §5
Homo sapiens [31] = species: Homo sapiens; experiment: Selectivity ratio of IC50 for P2Y2 receptor Y114F mutant (unknown origin) to IC50 for wild type P2Y2 receptor (unknown origin); in short: as §5
Homo sapiens [32] = species: Homo sapiens; experiment: as §1, with “Y114A” for “Y114F”; type: cell-based; in short: as §2

Sequence of P2Y purinoceptor 2 (Homo sapiens), P41231 [Y114F] (P41231 whole entry Y114F): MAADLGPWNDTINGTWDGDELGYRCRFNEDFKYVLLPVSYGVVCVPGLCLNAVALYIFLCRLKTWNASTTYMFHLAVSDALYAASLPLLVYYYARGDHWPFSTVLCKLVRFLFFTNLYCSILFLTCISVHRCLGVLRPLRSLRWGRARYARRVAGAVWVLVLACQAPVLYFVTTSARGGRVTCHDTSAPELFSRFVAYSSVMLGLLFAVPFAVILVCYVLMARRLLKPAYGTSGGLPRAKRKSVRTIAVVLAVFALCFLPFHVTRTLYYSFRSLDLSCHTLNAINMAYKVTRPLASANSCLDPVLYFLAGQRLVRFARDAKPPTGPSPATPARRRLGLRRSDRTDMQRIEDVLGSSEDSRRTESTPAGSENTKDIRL
T1 sequence (P41231 whole entry): as the sequence (P41231 whole entry Y114F) above, with F114Y counted along it
Sequence of P2Y purinoceptor 2 (Homo sapiens), P41231 [R292A] (P41231 whole entry R292A): as the sequence (P41231 whole entry Y114F) above, with F114Y, R292A counted along it
Sequence of P2Y purinoceptor 2 (Homo sapiens), P41231 [Y288A] (P41231 whole entry Y288A): as the sequence (P41231 whole entry Y114F) above, with F114Y, Y288A counted along it
Sequence of P2Y purinoceptor 2 (Homo sapiens), P41231 [R265A] (P41231 whole entry R265A): as the sequence (P41231 whole entry Y114F) above, with F114Y, R265A counted along it
Sequence of P2Y purinoceptor 2 (Homo sapiens), P41231 [F261A] (P41231 whole entry F261A): as the sequence (P41231 whole entry Y114F) above, with F114Y, F261A counted along it
Sequence of P2Y purinoceptor 2 (Homo sapiens), P41231 [R110A] (P41231 whole entry R110A): as the sequence (P41231 whole entry Y114F) above, with R110A, F114Y counted along it
Sequence of P2Y purinoceptor 2 (Homo sapiens, UniProt P41231, H184A) (P41231 whole entry H184A): as the sequence (P41231 whole entry Y114F) above, with F114Y, H184A counted along it
Sequence of P2Y purinoceptor 2 (Homo sapiens, UniProt P41231, S193A) (P41231 whole entry S193A): as the sequence (P41231 whole entry Y114F) above, with F114Y, S193A counted along it
Sequence of P2Y purinoceptor 2 (Homo sapiens, UniProt P41231, Y288F) (P41231 whole entry Y288F): as the sequence (P41231 whole entry Y114F) above, with F114Y, Y288F counted along it
Sequence of P2Y purinoceptor 2 (Homo sapiens), P41231 [Y288F] (P41231 whole entry Y288F): as the sequence (P41231 whole entry Y114F) above, with F114Y, Y288F counted along it

Cc1cccc(Nc2ccc(Nc3cc(S(=O)(=O)O)c(N)c4c3C(=O)c3ccccc3C4=O)cc2C(=O)O)c1C
inhibition [1]: Active
inhibition (Homo sapiens [2]): Active
inhibition (P2Y purinoceptor 2 [3]): Active

Nc1ncnc2c1ncn2[C@@H]1O[C@H](COP(=O)(O)OP(=O)(O)OP(=O)(O)OP(=O)(O)OC[C@@H]2O[C@H](n3cnc4c(N)ncnc43)[C@@H](O)[C@H]2O)[C@@H](O)[C@H]1O
Activity [4]: inactive
Activity [5]: inactive
Activity [6]: inactive
Ratio EC50 (Homo sapiens [7]): 25
Activity [8]: inactive
Activity [9]: inactive
Activity [10]: inactive
Activity [11]: inactive
Activity (Homo sapiens [12]): inactive
Ratio EC50 (Homo sapiens [13]): > 4000

O=c1ccn([C@@H]2O[C@H](COP(=O)(O)OP(=O)(O)OP(=O)(O)O)[C@@H](O)[C@H]2O)c(=O)[nH]1 [URIDINE TRIPHOSPHATE]
Activity [4]: inactive
EC50 (P2Y purinoceptor 2 [14]): 0.00561 µM
Ratio EC50 (Homo sapiens [15]): 10 to 50
Ratio EC50 (Homo sapiens [16]): 300
Activity [5]: Active
Ratio EC50 (Homo sapiens [17]): 10 to 50
Ratio EC50 (Homo sapiens [18]): 10 to 50
Activity [6]: Active
Ratio EC50 (Homo sapiens [7]): 50
EC50 (P2Y purinoceptor 2 [19]): 0.996 µM
Ratio EC50 (Homo sapiens [20]): > 100
Ratio EC50 (Homo sapiens [21]): 10 to 50
Activity [8]: inactive
EC50 (P2Y purinoceptor 2 [22]): 0.911 µM
Activity [10]: inactive
EC50 (P2Y purinoceptor 2 [23]): 0.0706 µM
Activity [11]: inactive
Ratio EC50 (Homo sapiens [24]): 150
Ratio EC50 (Homo sapiens [25]): 10 to 50
Ratio EC50 (Homo sapiens [26]): 100
Activity (Homo sapiens [12]): Active
Ratio EC50 (Homo sapiens [13]): 350

CSc1nc(N)c2ncn([C@@H]3O[C@H](COP(=O)(O)OP(=O)(O)OP(=O)(O)O)[C@@H](O)[C@H]3O)c2n1
Ratio EC50 (Homo sapiens [13]): 350

Cc1ccc2c(c1)C=Cc1cc(C)ccc1C2c1cn(Cc2ccc(C(=O)Nc3nnn[nH]3)o2)c(=O)[nH]c1=S
Ratio IC50 (Homo sapiens [27]): < 3
Ratio IC50 (Homo sapiens [28]): < 3
Ratio IC50 (Homo sapiens [29]): < 3
Ratio IC50 (Homo sapiens [30]): < 3
Ratio IC50 (Homo sapiens [31]): < 3
inhibition (P2Y purinoceptor 2 [3]): Active

Nc1ncnc2c1ncn2[C@@H]1O[C@H](COP(=O)(O)OP(=O)(O)OP(=O)(O)O)[C@@H](O)[C@H]1O
Ratio EC50 (Homo sapiens [13]): 350

Nc1c(S(=O)(=O)O)cc(Nc2ccc(Nc3ccccc3Cl)c(C(=O)O)c2)c2c1C(=O)c1ccccc1C2=O
inhibition (P2Y purinoceptor 2 [3]): Active

Nc1c(S(=O)(=O)O)cc(Nc2ccccc2)c2c1C(=O)c1ccccc1C2=O
inhibition [1]: Active
inhibition (Homo sapiens [2]): Active
inhibition (Homo sapiens [32]): Active
inhibition (P2Y purinoceptor 2 [3]): Active
